Laboratory results from the RNAGym collection of RNA variant scans (doi:10.1126/science.aae0568).
Fewer inactive variants are shown than the library holds.

B1: tRNA (parent)
chain: GUUCCGUUGGCGUAAUGGUAACGCGUCUCCCUCCUAAGGAGAAGACUGCGGGUUCGAGUCCCGUACGGAACG

Variants of: B1
Test: yeast fitness relative to wild type (ratio to wild type); higher = fitter; tRNA-Arg(CCU), competitive growth, 37 C, YPD
How it was run: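 The tRNA-Arg(CCU) gene variants were made by chemical synthesis with a 3% per-site mutation rate at 69 sites and inserted at the native genomic locus of Saccharomyces cerevisiae. After pooling, the strains were competed in YPD at 37°C for 24 hours in six parallel replicates. Gene amplicons from the start population and each end population were read by 100-nucleotide paired-end sequencing, and Darwinian fitness relative to wild type was taken from genotype frequency changes. Genotypes needed ≥ 100 starting reads, and estimates < 0.5 were set to 0.5.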

Variant	yeast fitness
A15G G38A A40C G41C C49U	0.597
A15C U54G	0.537
A15G U26A A45G C60U C62A	0.562
A15G A42C G51C G67C	≤ 0.5
A15U C24A C34G G39U A65G	0.651
A14U U35C U53G	0.634
A15G G41C G51C C61G	0.726
A15C G17A G38C C62U	≤ 0.5
A15G A37U A40C A43C	≤ 0.5
A15G C49U C61U	0.672
A15U A36U C60G	≤ 0.5
A15G A42G C61U	0.579
A15G U28C C30U A36C A45U G50C	≤ 0.5
A14U U26C A57U	≤ 0.5
A15C C31G	0.632
A14U U19C C29U C30A A45C	≤ 0.5
A15C A20U C31G C62A	≤ 0.5
A15C G56A G67A	0.61
A15C U32A A65C	≤ 0.5
A15G U28C U35A G38A C46G C62U G67U	≤ 0.5
A14U U53C	0.613
A15G C29U	0.952
A15G C61A A69U	0.643
A15G C46G G67A	0.623

Variant	yeast fitness
A15G U32A	0.637
A15C A36U A65C	0.54
A15C G39A A65G	0.517
A15G C34G C46U	≤ 0.5
A15U C24U G44A	0.503
A15G C24G C31G G50A	≤ 0.5
A15C A20G A65G	≤ 0.5
A14U C34G C49G C66U	≤ 0.5
A14U C29A C49A A69U	≤ 0.5
A15C A36U G39A	≤ 0.5
A15C A70C	0.751
A15G U26G C30U G52A	≤ 0.5
A15U A20U C24U A65G A70C	≤ 0.5
A15C G51C C61U	≤ 0.5
A15C C27A	0.554
A15C C29U C31U G67C	0.591
A15C U53G	0.621
A15U A20G A37C	≤ 0.5
A15C C29U G68C	≤ 0.5
A15U A20U C27G C49G	0.64
A14U U26A C62G	≤ 0.5
A14U G17C A70G	≤ 0.5
A15C U19A U64A A65G G67U	≤ 0.5
A15G C29A C34G	≤ 0.5

Variant	yeast fitness
A15G G44A G50C	≤ 0.5
A14U G23A C31U A43U	≤ 0.5
A15C A43U G67A	0.535
A15C A57C	≤ 0.5
A15U A20C U32G A65C	0.537
A15G C60G A69C	0.585
A14U U64C A65G	0.567
A15C C29U G39C A42U G50U G51C G63A A65U	≤ 0.5
A15C U35C C46G	0.67
A15C C34G C60U	≤ 0.5
A14U G39A	0.671
A15C U47G G68U	≤ 0.5
A15C A36G U47C C55A	≤ 0.5
A15C C33U U47G C49U G52C A70G	0.585
A15C U47C A69U	0.551
A15G G48A A65C	0.686
A15U A21C U53C G56C A65G	0.77
A15U A42G	0.746
A14U C31A C66A	≤ 0.5
A15C C31U C62G U64G A65G G67C	≤ 0.5
A15G U64A	0.706
A15U C27U U28G C33U	≤ 0.5
A14U G17A G23C C29U C34G A45C U54G	≤ 0.5
A15U C24U A65G	0.53

Variant	yeast fitness
A15G G63A	0.926
A15C C31A C34A G67C	≤ 0.5
A15C G25A U28A	≤ 0.5
A15G A21G G39A	0.649
A15U A21G C24U C33U A40C A43C C49U C61U	0.516
A15C G48A U64G	0.593
A15C C30A	0.666
A15G C24G U28A G52C A65C	≤ 0.5
A15G A20U C29G A43G G67A	≤ 0.5
A14U C30G A40G C66U	≤ 0.5
A15C C29G C30G U47C	≤ 0.5
A14U G52C	≤ 0.5
A15U A21U	0.708
A15G C29G A37C A42U A57G G67A	≤ 0.5
A15G U26G C30U G51U G52A	≤ 0.5
A15G G39C A69C	0.624
A15G G56A A65C	0.619
A15U A21C G39C U54A	≤ 0.5
A15C A21U G39A	≤ 0.5
A14U G25A	0.686
A14U U16A U26G C29G G67C	≤ 0.5
A15U A21C C29U C30A G38A	≤ 0.5
A15C G58A G68A	0.611
A15G C30U A69U	0.609

Variant	yeast fitness
A15U C24G C66U	0.608
A15G G17A C30A C61A	≤ 0.5
A15G G44C G68U	≤ 0.5
A15C U16A A21G U26A C30U C61A A69U	0.575
A14U U16G C33G G50A G58C G63C	≤ 0.5
A15C U59G	0.673
A14U G23C C29G G51A G56C	≤ 0.5
A14U U28A G67C	≤ 0.5
A14U U26A	0.694
A15G A20C C60U	≤ 0.5
A15G G18C	0.7
A15G G25A A37G A70C	0.522
A15C A40U	0.833
A15G A42C G52C	≤ 0.5
A15G G17A C33U	≤ 0.5
A14U C33U A36U G41C	≤ 0.5
A15C C30A G48C G56C	≤ 0.5
A15C G52C	0.575
A14U G38C C46A	0.551
A15C G17A U54C C55G	≤ 0.5
A15C G38A C49A	≤ 0.5
A14U G23C C55G	≤ 0.5
A14U U26G C49G	≤ 0.5
A15G U32A A43U	0.603

Variant	yeast fitness
A15G A36C G67C	≤ 0.5
A15C C27U G63A	≤ 0.5
A15C G17A G18A A36C	≤ 0.5
A15U C22G C31U	0.536
A15U A45C C46A G67A	≤ 0.5
A15G C30G G63A	≤ 0.5
A15G C30G G39C	≤ 0.5
A15G G17C C33A G56C A65C G68A	≤ 0.5
A14U U26G G56A A65G C66U	≤ 0.5
A15C A20C G39C A69C	≤ 0.5
A15G A42U	0.971
A15C G23A A42C G48A G50C	≤ 0.5
A15G G17A A69C	0.586
A15U A57C A65U	0.794
A15C G25C C29U U35C A43U A69U	≤ 0.5
A14U U19A A36C	≤ 0.5
A15G G23C G44A	≤ 0.5
A15G G23A A36G C55A	≤ 0.5
A15G U64G A69C	0.564
A15G A45U A70U	0.692
A15G U19C A37U C49U G51A	0.555
A15G C31G A40U C60G G67A	0.529
A15C U47A A65C	0.561
A15G C24A C46A	0.64

Variant	yeast fitness
A15G A45U	0.987
A15U C29A C34G C62U G68A	0.616
A15G C30U C55U	≤ 0.5
A15U A40G C46U	0.697
A15G G23C	0.712
A14U C29U A37U C49A G67A	≤ 0.5
A14U G44C G50A	≤ 0.5
A14U C34G A37C A57C	≤ 0.5
A15G A57G	0.899
A15G A57C	0.636
A14U C30G U32G	≤ 0.5
A14U C30U C62A	≤ 0.5
A15U C24U A37U U54G	≤ 0.5
A15G G58C C62G	≤ 0.5
A14U C60G A70C	≤ 0.5
A15G G39A A40G A57C	0.534
A14U U16A G25A A37G	≤ 0.5
A15C C30A C34A A42C G56A A57U	≤ 0.5
A15U A45G C49G	≤ 0.5
A15C U26C G56A C61U	≤ 0.5
A15C G23C C60U A69G	≤ 0.5
A15G C49U	1.07
A15C G17C C31G G50C C62G A70C	≤ 0.5
